Legend:
Assay type in all cases: functional, organism-based
[1] = system: Human immunodeficiency virus 1; test: Antiviral activity against HIV1 V106A mutant using HeLa MAGI assay; details: Human immunodeficiency virus 1, V106A
In short: (§1)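 HeLa CD4-LTR-β-gal cells infected with isogenic recombinant HIV-1 built on the HxB2 backbone and carrying the RT mutation (K103N, V106A or Y181C). Infection was read by a chemiluminescent β-galactosidase signal 3 days after infection. The IC50 is the concentration giving 50% inhibition of the signal relative to untreated controls. Cytotoxicity was run in parallel by CellTiter96; highest concentration mostly 0.5 µM.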

[2] = system: Human immunodeficiency virus 1; test: Antiviral activity against HIV1 Y181C mutant using HeLa MAGI assay; details: Human immunodeficiency virus 1, Y181C; in short: as §1
[3] = system: Human immunodeficiency virus 1; test: Antiviral activity against HIV1 K103N mutant using HeLa MAGI assay; details: Human immunodeficiency virus 1, K103N; in short: as §1
[4] = system: Human immunodeficiency virus 1; test: Antiviral activity against HIV1 3B in MT4 cells; details: Human immunodeficiency virus 1, 3B
In short: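 MT4 T-cell line infected with HIV-1 IIIB (from H9/HTLV-IIIB supernatants) at 100× the inoculum giving 50% growth reduction; incubated 5 days with a range of compound concentrations. Virus cytopathic effect read by MTS staining; IC50 taken as mean of one triplicate experiment. Cytotoxicity measured in parallel on uninfected cells.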

[5] = system: Human immunodeficiency virus 1; test: Antiviral activity against HIV1 HxB2 using HeLa MAGI assay; details: Human immunodeficiency virus 1, HxB2
In short: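 HeLa CD4-LTR-β-gal cells infected with HxB2 (from molecular clone pHxB2-D) or isogenic RT mutants; HIV-LTR-driven β-galactosidase quantified with chemiluminescent substrate 3 days post-infection. IC50 is the concentration inhibiting 50% of signal relative to untreated controls. Cytotoxicity measured in parallel by CellTiter96.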

Cc1nc(S(N)(=O)=O)ccc1NC(=O)COc1ccc(Cl)cc1C(=O)c1cc(Cl)cc(C#N)c1
IC50 [1]: 7 nM
IC50 [2]: 3 nM
IC50 [3]: 3 nM

Cc1cc(N2CC[S+]([O-])CC2)ccc1NC(=O)COc1ccc(Cl)cc1C(=O)c1ccccc1
IC50 [1]: 1400 nM
IC50 [2]: 150 nM
IC50 [3]: 100 nM

Cc1cc(S(N)(=O)=O)ccc1NC(=O)COc1ccc(Cl)cc1C(=O)c1cc(F)cc(C(F)(F)F)c1
IC50 [4]: 1 nM
IC50 [5]: 1.4 nM
IC50 [1]: 10.5 nM
IC50 [2]: 2.9 nM
IC50 [3]: 2 nM

Cc1ccccc1NC(=O)COc1ccc(Cl)cc1C(=O)c1cc(F)cc(F)c1
IC50 [4]: 25 nM
IC50 [5]: 8 nM
IC50 [2]: 25 nM
IC50 [3]: 38 nM

Cc1cc(C#N)cc(C(=O)c2cc(Cl)ccc2OCC(=O)Nc2ccc(S(N)(=O)=O)cc2C)c1
IC50 [1]: 1.4 nM
IC50 [2]: 1.9 nM
IC50 [3]: 0.9 nM

Cc1cc(Cl)cc(C(=O)c2cc(Cl)ccc2OCC(=O)Nc2ccc(S(N)(=O)=O)cc2C)c1
IC50 [1]: 9.4 nM
IC50 [2]: 3.3 nM
IC50 [3]: 3.6 nM

Cc1cc(N2CC[S+]([O-])CC2)ccc1NC(=O)COc1ccc(Cl)cc1C(=O)c1cccc(C#N)c1
IC50 [2]: 6 nM
IC50 [3]: 5 nM

Cc1cc(N2CC[S+]([O-])CC2)ccc1NC(=O)COc1ccc(Cl)cc1C(=O)c1ccccc1C#N
IC50 [1]: 2000 nM
IC50 [2]: 700 nM
IC50 [3]: 155 nM

O=C(COc1ccc(Cl)cc1C(=O)c1cc(F)cc(F)c1)Nc1ccc(Cl)nc1
IC50 [3]: 67 nM

Cc1cc(OCCCS(N)(=O)=O)ccc1NC(=O)COc1ccc(Cl)cc1C(=O)c1cc(F)cc(C(F)(F)F)c1
IC50 [4]: 7 nM
IC50 [5]: 3 nM
IC50 [2]: 6 nM
IC50 [3]: 4 nM

Cc1cc(S(N)(=O)=O)ccc1NC(=O)COc1ccc(Cl)cc1C(=O)c1cc(C#N)cc(C(F)(F)F)c1
IC50 [1]: 5.6 nM
IC50 [2]: 2 nM
IC50 [3]: 1.1 nM

Cc1cc(N2CC[S+]([O-])CC2)ccc1NC(=O)COc1ccc(Cl)cc1C(=O)c1ccc(C#N)cc1
IC50 [1]: 1400 nM
IC50 [2]: 355 nM
IC50 [3]: 44 nM

Cc1cc(S(N)(=O)=O)ncc1NC(=O)COc1ccc(Cl)cc1C(=O)c1cc(Cl)cc(C#N)c1
IC50 [1]: 10 nM
IC50 [2]: 2 nM
IC50 [3]: 5 nM

Cc1cc(S(N)(=O)=O)ccc1NC(=O)COc1ccc(Cl)cc1C(=O)c1cc(N)cc(C#N)c1
IC50 [1]: 18 nM
IC50 [2]: 450 nM
IC50 [3]: 140 nM

COc1cc(OC)cc(C(=O)c2cc(Cl)ccc2OCC(=O)Nc2ccc(S(N)(=O)=O)cc2C)c1
IC50 [1]: 500 nM
IC50 [2]: 13 nM
IC50 [3]: 370 nM

Cc1cc(S(N)(=O)=O)ccc1NC(=O)COc1ccc(Cl)cc1C(=O)c1cc(Cl)cc(Br)c1
IC50 [1]: 13 nM
IC50 [2]: 6.9 nM
IC50 [3]: 6.1 nM

O=C1Nc2ccc(Cl)cc2C(C#CC2CC2)(C(F)(F)F)O1 (single isomer, unassigned) [EFAVIRENZ]
IC50 [1]: 1.8 nM
IC50 [2]: 1.6 nM
IC50 [3]: 25 nM

CCN(CC)CCCNc1ccc(NC(=O)COc2ccc(Cl)cc2C(=O)c2cc(F)cc(F)c2)c(C)c1
IC50 [4]: 41 nM
IC50 [3]: 96 nM

Cc1cc(NCCCN2CCCC2)ccc1NC(=O)COc1ccc(Cl)cc1C(=O)c1cc(F)cc(F)c1
IC50 [4]: 18 nM
IC50 [3]: 109 nM

Cc1cc(S(=O)(=O)N(C)C)ccc1NC(=O)COc1ccc(Cl)cc1C(=O)c1cc(F)cc(C(F)(F)F)c1
IC50 [4]: 10 nM
IC50 [5]: 8 nM
IC50 [3]: 6 nM

Cc1cc(S(N)(=O)=O)ccc1NC(=O)COc1ccc(Cl)cc1C(=O)c1cc(Cl)cc(C#N)c1
IC50 [1]: 3.4 nM
IC50 [2]: 0.7 nM
IC50 [3]: 1 nM

Cc1cc(OCCCNC(N)=O)ccc1NC(=O)COc1ccc(Cl)cc1C(=O)c1cc(F)cc(C(F)(F)F)c1
IC50 [4]: 6 nM
IC50 [5]: 4 nM
IC50 [2]: 10 nM
IC50 [3]: 4 nM

Cc1cc(C#N)cc(C(=O)c2cc(Cl)ccc2OCC(=O)Nc2ccc(S(N)(=O)=O)nc2C)c1
IC50 [1]: 3 nM
IC50 [2]: 4 nM
IC50 [3]: 6 nM

Cc1cc(S(N)(=O)=O)ccc1NC(=O)COc1ccc(Cl)cc1C(=O)c1cccc(C#N)c1
IC50 [1]: 30 nM
IC50 [2]: 1.5 nM
IC50 [3]: 1.5 nM

Cc1cc(C#N)cc(C(=O)c2cc(Cl)ccc2OCC(=O)Nc2cnc(S(N)(=O)=O)cc2C)c1
IC50 [1]: 2 nM
IC50 [2]: 4 nM
IC50 [3]: 7 nM

Cc1cc(NC(=O)CCN2CCOCC2)ccc1NC(=O)COc1ccc(Cl)cc1C(=O)c1cc(F)cc(F)c1
IC50 [4]: 5 nM
IC50 [3]: 9 nM

Cc1cc(S(N)(=O)=O)ccc1NC(=O)COc1ccc(Cl)cc1C(=O)c1cc(Br)cc(C(F)(F)F)c1
IC50 [1]: 18 nM
IC50 [2]: 290 nM
IC50 [3]: 93 nM

CNS(=O)(=O)c1ccc(NC(=O)COc2ccc(Cl)cc2C(=O)c2cc(F)cc(C(F)(F)F)c2)c(C)c1
IC50 [4]: 8 nM
IC50 [5]: 3 nM
IC50 [3]: 2 nM

COc1ccc(NC(=O)COc2ccc(Cl)cc2C(=O)c2cc(F)cc(F)c2)cn1
IC50 [3]: 72 nM

Cc1cc(NCCCn2ccnc2)ccc1NC(=O)COc1ccc(Cl)cc1C(=O)c1cc(F)cc(F)c1
IC50 [4]: 37 nM
IC50 [3]: 158 nM

Cc1cc(C#N)cc(C(=O)c2cc(Cl)ccc2OCC(=O)Nc2ncc(S(N)(=O)=O)cc2C)c1
IC50 [3]: 93 nM

Cc1ccnc2c1NC(=O)c1cccnc1N2C1CC1 [NEVIRAPINE]
IC50 [1]: 8200 nM
IC50 [2]: 10300 nM
IC50 [3]: 5800 nM

Cc1cc(C)cc(C(=O)c2cc(Cl)ccc2OCC(=O)Nc2ccc(S(N)(=O)=O)cc2C)c1
IC50 [1]: 4.2 nM
IC50 [2]: 3 nM
IC50 [3]: 3.3 nM

Source: ChEMBL document CHEMBL1147746, “Structure-activity relationship studies of novel benzophenones leading to the discovery of a potent, next generation HIV nonnucleoside reverse transcriptase inhibitor” (J Med Chem, 2006)
